From ChEMBL document CHEMBL4138314, “Synthesis and Evaluation of N-Phenyl-3-sulfamoyl-benzamide Derivatives as Capsid Assembly Modulators Inhibiting Hepatitis B Virus (HBV)” (J Med Chem, 2018)
≈ marks a conversion by molar mass, not a printed value.

Columns and labels:
[1] = tested on: HBV genotype D; test: Antiviral activity against HBV genotype D infected in human HepG2.2.15 cells assessed as inhibition of viral DNA level treated twice for 3 days measured after 6 days by real time PCR; type: functional, organism-based; settings: Hepatitis B virus
[2] = tested on: Hepatitis B virus; test: Antiviral activity against Hepatitis B virus infected in human HepG2.117 cells assessed as inhibition of viral DNA level after 3 days by real time PCR; type: functional, organism-based; settings: HepG2.117, 72 h
[3] = Kinetic solubility of the compound at pH 7.4 after 4 hrs by UPLC-UV analysis; type: physicochemical; settings: buffer, read-out: Kinetic_solubility
[4] = Cytotoxicity against human HepG2 cells after 4 days by resazurin assay; type: cell-based
[5] = Drug metabolism in human liver microsomes at 1 uM after 15 mins by LC-MS/MS analysis; type: ADME, microsome; settings: read-out: Drug metabolism
Outline: (§1)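 Compound incubated 15 min with human or mouse liver microsomes; stability expressed as percent turnover (metabolised) at 15 min.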

[6] = Drug metabolism in mouse liver microsomes at 1 uM after 15 mins by LC-MS/MS analysis; type: ADME, microsome; settings: read-out: Drug metabolism; outline: as §1
[7] = tested on: Hepatitis B virus; test: Induction of HBV capsid core protein CP149 aggregation assessed as ratio between area under the curve for observed amount of core dimer and area under the curve for aggregated core protein at 20 uM after 24 hrs by size exclusion chromatographic analysis
Outline: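 Recombinant HBV core assembly domain (aa 1–149, Cp149) was incubated with compound at 20 µM for 24 h, with a no-compound control run in parallel. Size exclusion chromatography gave the ratio of Cp149 dimer AUC to aggregated Cp149 AUC.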

Structure (SMILES) | EC50 [1] | EC50 [2] | solubility kinetic at 4 h [3] | CC50 at 96 h [4] | metabolised at 0.25 h, 1 µM [5] | metabolised at 0.25 h, 1 µM [6] | Ratio [7]
O=C(Nc1ccc(F)cc1)c1cc(S(=O)(=O)NC2CCCC2)ccc1F | 0.36 µM | 0.66 µM | 82 µM (≈ 31.2 µg/mL) | > 25 µM | 36% | 77% | 
CN(C)S(=O)(=O)c1cccc(C(=O)Nc2ccc(F)cc2)c1 | 5.02 µM | 2.99 µM | 43 µM (≈ 13.9 µg/mL) | > 100 µM | 50% | 89% | 1.4
O=C(Nc1ccc(F)cc1)c1cc(S(=O)(=O)NC2CCCCC2)ccc1F | 0.78 µM | 1.3 µM | 58 µM (≈ 22.9 µg/mL) | > 50 µM | 61% | 79% | 0.3
O=C(Nc1cccc(S(=O)(=O)NC2CCCCC2)c1)c1ccc(F)cc1 | 8 µM | > 25 µM | 22 µM (≈ 8.28 µg/mL) | > 25 µM | 91% | 100% | 
O=C(Nc1ccc(F)cc1)c1cccc(S(=O)(=O)NC2CCCC2)c1 | 0.47 µM | 0.6 µM | 83 µM (≈ 30.1 µg/mL) | 32.7 µM | 50% | 91% | 
O=C(Nc1ccc(F)cc1)c1cccc(S(=O)(=O)NC2COC2)c1 | 2.1 µM | 3.05 µM | > 100 µM | > 100 µM | 14% | 21% | 0.8
O=C(NC1CCCCC1)c1cc(S(=O)(=O)NC2CCCCC2)ccc1F | 28.8 µM | > 25 µM |  | > 25 µM |  |  | 
O=S(=O)(NC1CCCCC1)c1ccc(F)c(-c2ncc(-c3ccccc3)[nH]2)c1 | 1.7 µM | 23.3 µM | 3 µM (≈ 1.2 µg/mL) | 19.2 µM | 75% | 99% | 10.2
CC(=O)N1CCC(NS(=O)(=O)c2cccc(C(=O)Nc3ccc(F)cc3)c2)CC1 | 6.77 µM | 4.68 µM | > 100 µM | > 100 µM | 0% | 23% | 2.9
O=C(Nc1ccc(F)cc1)c1cccc(S(=O)(=O)NC2CCC2)c1 | 0.83 µM | 0.9 µM | 84 µM (≈ 29.3 µg/mL) | 57.7 µM | 51% | 99% | 
O=C(Nc1ccc(F)cc1)c1cccc(NS(=O)(=O)C2CCCC2)c1 | 1.2 µM | 1.2 µM | 92 µM (≈ 33.3 µg/mL) | > 50 µM | 4% | 93% | 
CN1CCC(NS(=O)(=O)c2cccc(C(=O)Nc3ccc(F)cc3)c2)CC1 | 5.3 µM | 16 µM | 94 µM (≈ 36.8 µg/mL) | > 100 µM | 10% | 13% | 4.2
Cc1ccc(NC(=O)c2cccc(S(=O)(=O)NC3CCCC3)c2)cc1F | 1.99 µM | 15.3 µM | 12 µM (≈ 4.52 µg/mL) | > 25 µM | 67% | 99% | 
O=C(Nc1cccc(F)c1)c1cccc(S(=O)(=O)NC2CCCC2)c1 | 0.27 µM | 0.43 µM | 57 µM (≈ 20.7 µg/mL) | > 25 µM | 88% | 100% | 
O=C(Nc1ccc(F)cc1)c1cccc(NS(=O)(=O)C2CCCCC2)c1 | 1.1 µM | 2.2 µM | 86 µM (≈ 32.4 µg/mL) | 33.6 µM | 46% | 91% | 0.3
CN(c1cccc(C(=O)Nc2ccc(F)cc2)c1)S(=O)(=O)C1CCCC1 | 7.5 µM | 16.3 µM | 53 µM (≈ 20 µg/mL) | 43.2 µM | 86% | 99% | 2
CC1(NS(=O)(=O)c2cccc(C(=O)Nc3ccc(F)cc3)c2)COC1 | 0.96 µM | 0.93 µM | > 100 µM | > 100 µM | 3% | 29% | 0.5
O=C(Nc1ccc(F)cc1)c1cccc(S(=O)(=O)NC2CCCCC2)c1 |  | 0.58 µM | 43 µM (≈ 16.2 µg/mL) | > 25 µM | 69% | 93% | 0.2
CCC(CC)NS(=O)(=O)c1cccc(C(=O)Nc2ccc(F)cc2)c1 | 0.75 µM | 3.63 µM | 15 µM (≈ 5.47 µg/mL) | 40.3 µM | 53% | 99% | 
CC[C@H](C)NS(=O)(=O)c1cccc(C(=O)Nc2ccc(F)cc2)c1 | 0.75 µM | 8.63 µM | 92 µM (≈ 32.2 µg/mL) | 39.6 µM | 18% | 82% | 
O=C(Nc1ccc(F)cc1)c1cccc(S(=O)(=O)N[C@H]2CCOC2)c1 | 0.54 µM | 1.36 µM | > 100 µM | > 100 µM | 32% | 29% | 
CC[C@@H](C)NS(=O)(=O)c1cccc(C(=O)Nc2ccc(F)cc2)c1 | 0.34 µM | 0.89 µM | 59 µM (≈ 20.7 µg/mL) | 46 µM | 21% | 88% | 
O=C(NCc1ccccc1)c1cc(S(=O)(=O)NC2CCCCC2)ccc1F | > 100 µM |  | 29 µM (≈ 11.3 µg/mL) | 93.9 µM | 74% |  | 8.4
CC(C)NS(=O)(=O)c1cccc(C(=O)Nc2ccc(F)cc2)c1 | 0.74 µM | 0.96 µM | > 100 µM | 57.5 µM | 16% | 61% | 
O=C(Nc1ccc(F)cc1)c1cccc(S(=O)(=O)NC2CCOCC2)c1 | 0.93 µM | 1.67 µM | > 100 µM | > 100 µM | 14% | 48% | 
CN(C1CCCC1)S(=O)(=O)c1cccc(C(=O)Nc2ccc(F)cc2)c1 | 2.6 µM | 11.1 µM | 19 µM (≈ 7.15 µg/mL) | 23.8 µM | 98% | 100% | 
O=C(Nc1ccc(F)cc1)c1cccc(S(=O)(=O)N[C@@H]2CCOC2)c1 | 1.18 µM | 2.03 µM | > 100 µM | > 100 µM | 21% | 24% | 
O=C(Nc1ccc(F)cc1)c1cccc(S(=O)(=O)N2CCCC2)c1 | 4.53 µM | 3.03 µM | 48 µM (≈ 16.7 µg/mL) | 96.9 µM | 44% | 96% | 
